{"source": "ChEMBL document CHEMBL1250446", "about": "“Novel targets for Huntington's disease in an mTOR-independent autophagy pathway” (Nat Chem Biol, 2008)", "key": {"[1]": {"system": "SK-N-MC", "assay": "Cytotoxicity against human SK-N-MC cells expressing EGFP-HDQ74 at 1 uM after 48 hrs", "assay_type": "cell-based"}, "[2]": {"system": "COS-7", "assay": "Induction of autophagy in african green monkey COS7 cells assessed as increase in LC-3-2 positive vesicles at 2.5 uM after 2 hrs by immunofluorescence analysis", "assay_type": "functional, cell-based", "conditions": "Chlorocebus aethiops", "summary_of_the_method": "(§1)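 COS-7 cells treated 2 h, fixed in 4% paraformaldehyde, then immunostained with anti-LC3 and Alexa-conjugated secondary antibodies. LC3-positive vesicles imaged by confocal microscopy (63x oil lens) at room temperature.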"}, "[3]": {"system": "COS-7", "assay": "Effect on mTOR-signaling in african green monkey COS7 cells assessed as phospho-S6K at 2.5 uM by immunoblotting analysis", "assay_type": "cell-based", "conditions": "Chlorocebus aethiops", "summary_of_the_method": "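COS-7 cells exposed 24 h (0.2 μM rapamycin as positive control for mTOR inhibition); lysates immunoblotted for phospho-S6K, with densitometry of phospho-S6K relative to total S6K.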"}, "[4]": {"system": "COS-7", "assay": "Induction of autophagy in african green monkey COS7 cells expressing EGFP-Atg5 assessed as increase in Atg5 level at 10 uM after 48 hrs by immunoblotting analysis", "assay_type": "functional, cell-based", "conditions": "Chlorocebus aethiops", "summary_of_the_method": "(§2)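 COS-7 cells co-transfected 4 h with EGFP-Atg5 plus EGFP as transfection control (3:1 ratio), then treated. Atg5 level and cleavage assessed by immunoblotting.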"}, "[5]": {"system": "COS-7", "assay": "Induction of autophagy in african green monkey COS7 cells expressing EGFP-HDQ74 assessed as EGFP-HDQ74 aggregation at 2.5 uM after 48 hrs", "assay_type": "functional, cell-based", "conditions": "Chlorocebus aethiops", "summary_of_the_method": "(§3)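 COS-7 cells transfected with EGFP-HDQ74 (1.5 μg/well) for 4 h, then exposed for the last 24 h of a 48 h post-transfection period. ALLM (50 μM) was added 15 min before thapsigargin. Cells fixed in 4% PFA with DAPI mount; ~200 EGFP-positive cells per sample scored blinded for aggregates. Triplicate, at least twice; odds ratios.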"}, "[6]": {"system": "COS-7", "assay": "Induction of autophagy in african green monkey COS7 cells assessed as increase in steady state LC-3 positive vesicles at 2.5 uM after 2 hrs by immunofluorescence analysis", "assay_type": "functional, cell-based", "conditions": "Chlorocebus aethiops", "summary_of_the_method": "as §1"}, "[7]": {"system": "COS-7", "assay": "Induction of autophagy in african green monkey COS7 cells assessed as intracytosolic calcium concentration nu calpain activation assay", "assay_type": "functional, cell-based", "conditions": "Chlorocebus aethiops"}, "[8]": {"system": "PC-12", "assay": "Induction of autophagy in rat stable inducible PC12 cells expressing A53T alpha-synuclein assessed as A53T alpha-synuclein clearance at 2.5 uM after 24 hrs by densitometric analysis", "assay_type": "functional, cell-based", "summary_of_the_method": "(§4)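 Stable inducible PC12 line: A53T α-synuclein (HA-tagged) induced with 1 μg/ml doxycycline for 48 h, then switched off by doxycycline removal for 24 h during treatment. For ALLM (50 μM), 15 min pre-treatment. Anti-HA immunoblot, densitometry relative to actin; DMSO control.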"}, "[9]": {"system": "COS-7", "assay": "Induction of autophagy in african green monkey COS7 cells expressing EGFP-Atg5 assessed as increase in Atg5 level at 2.5 uM after 48 hrs by immunoblotting analysis", "assay_type": "functional, cell-based", "conditions": "Chlorocebus aethiops", "summary_of_the_method": "as §2"}, "[10]": {"system": "COS-7", "assay": "Induction of autophagy in african green monkey COS7 cells expressing EGFP-HDQ74 assessed as EGFP-HDQ74 aggregation at 2.5 uM after 48 hrs in presence of 50 uM ALLM", "assay_type": "functional, cell-based", "conditions": "Chlorocebus aethiops", "summary_of_the_method": "as §3"}, "[11]": {"system": "PC-12", "assay": "Induction of autophagy in rat stable inducible PC12 cells expressing A53T alpha-synuclein assessed as A53T alpha-synuclein clearance at 2.5 uM after 24 hrs by densitometric analysis in presence of 50 uM ALLM", "assay_type": "functional, cell-based", "summary_of_the_method": "as §4"}, "[12]": {"system": "COS-7", "assay": "Induction of autophagy in african green monkey COS7 cells assessed as increase in LC-3-2 positive vesicles at 2.5 uM after 2 hrs by immunofluorescence analysis n presence of 400 nM bafilomycin A1", "assay_type": "functional, cell-based", "conditions": "Chlorocebus aethiops"}, "[13]": {"system": "SK-N-SH (Homo sapiens)", "assay": "Induction of autophagy in human SK-N-SH cells expressing EGFP-HDQ74 assessed as reduction in EGFP-HDQ74 aggregation at 1 uM after 48 hrs by densitometric analysis"}, "[14]": {"system": "COS-7", "assay": "Induction of autophagy in african green monkey COS7 cells expressing EGFP-HDQ74 assessed as huntingtin mutant aggregation at 10 uM after 48 hrs", "assay_type": "functional, cell-based", "conditions": "Chlorocebus aethiops", "summary_of_the_method": "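COS-7 cells seeded at 1×10⁵/well for 24 h, then transfected with pEGFP-HDQ74 (1.5 μg/well) using LipofectAMINE for 4 h. Compound added, and cells fixed at 48 h and mounted in DAPI. About 200 EGFP-positive cells per sample were scored for presence of aggregates by a blinded observer. Triplicate, at least twice.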"}, "[15]": {"system": "COS-7", "assay": "Induction of autophagy in african green monkey COS7 cells expressing PLC-epsilon assessed as calpain activation at 2.5 uM after 30 mins by immunoblotting analysis", "assay_type": "functional, cell-based", "conditions": "Chlorocebus aethiops", "summary_of_the_method": "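Calpain activation in COS-7 after 30 min exposure, alongside 2.5 μM thapsigargin where applied; immunoblot of the active calpain small subunit.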"}, "[16]": {"system": "HeLa", "assay": "Induction of autophagy in human HeLa cells expressing EGFP-LC3 assessed as increase in LC3-2 level at 400 nM", "assay_type": "functional, cell-based"}, "[17]": {"system": "SK-N-SH", "assay": "Induction of autophagy in human SK-N-SH cells expressing EGFP-HDQ74 assessed as reduction in EGFP-HDQ74 aggregation at 500 uM after 48 hrs by densitometric analysis", "assay_type": "functional, cell-based"}, "[18]": {"system": "PC-12", "assay": "Induction of autophagy in rat stable inducible PC12 cells expressing A53T alpha-synuclein assessed as A53T alpha-synuclein clearance at 500 uM after 24 hrs by densitometric analysis", "assay_type": "functional, cell-based", "summary_of_the_method": "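Inducible PC12 A53T α-synuclein (HA) cells induced with 1 μg/ml doxycycline for 48 h. Doxycycline then removed for 24 h with compound or DMSO. Remaining protein measured by anti-HA immunoblot, densitometry relative to actin.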"}, "[19]": {"organism": "Danio rerio", "assay": "Protection of neurodegeneration in zebrafish Huntington's disease model expressing EGFP-tagged huntingtin exon with EGFP-HDQ71 in rod photoreceptor assessed as loss of rhodopsin expression at 3 uM"}, "[20]": {"organism": "Danio rerio", "assay": "Protection of neurodegeneration in zebrafish Huntington's disease model expressing EGFP-tagged huntingtin exon with EGFP-HDQ71 in rod photoreceptor assessed as decrease in […] aggregation at 3 uM"}}, "note": "Calls of active or inactive are those of the source. The calls are words filed in the database; no cut-off is given here.", "data": [{"smiles": "Clc1cccc(Cl)c1N=C1NCCN1", "note": "[CLONIDINE]", "values": [{"measurement": "Activity", "setting": "[1]", "value": "Non-toxic"}]}, {"smiles": "C/C=C(/C)C(=O)O[C@H]1C(C)=C2[C@H]([C@@H]1OC(=O)CCCCCCC)[C@@](C)(OC(C)=O)C[C@H](OC(=O)CCC)[C@@]1(O)[C@H]2OC(=O)[C@@]1(C)O", "values": [{"measurement": "Activity", "setting": "[2]", "value": "Active"}, {"measurement": "Activity", "setting": "[3]", "value": "inactive"}, {"measurement": "Activity", "setting": "[4]", "value": "Active"}, {"measurement": "Activity", "setting": "[5]", "value": "inactive"}, {"measurement": "Activity", "setting": "[6]", "value": "Active"}, {"measurement": "Activity", "setting": "[7]", "value": "inactive"}, {"measurement": "Activity", "setting": "[8]", "value": "inactive"}, {"measurement": "Activity", "setting": "[9]", "value": "Active"}, {"measurement": "Activity", "setting": "[10]", "value": "Active"}, {"measurement": "Activity", "setting": "[11]", "value": "Active"}, {"measurement": "Activity", "setting": "[12]", "value": "inactive"}]}, {"smiles": "CCOC(=O)C1=C(C)NC(C)=C(C(=O)OC)C1c1cccc([N+](=O)[O-])c1", "note": "(centres undefined) [NITRENDIPINE]", "values": [{"measurement": "Activity", "setting": "[1]", "value": "Non-toxic"}, {"measurement": "Activity", "setting": "[13]", "value": "Active"}]}, {"smiles": "CO[C@@H]1[C@@H]2OP(=O)(O)OC[C@H]2O[C@H]1n1c(Sc2ccc(Cl)cc2)nc2c(N)ncnc21", "values": [{"measurement": "Activity", "setting": "[14]", "value": "inactive"}, {"measurement": "Activity", "setting": "[15]", "value": "inactive"}]}, {"smiles": "CO/C1=C\\C(C)=C\\[C@@H](C)[C@@H](O)[C@@H](C)C/C(C)=C/C=C/[C@H](OC)[C@@H]([C@@H](C)[C@@H](O)[C@H](C)[C@@]2(O)C[C@@H](O)[C@H](C)[C@@H](C(C)C)O2)OC1=O", "values": [{"measurement": "Activity", "setting": "[16]", "value": "Active"}]}, {"smiles": "C=C[C@@]1(C)CC(=O)[C@]2(O)[C@@]3(C)[C@@H](O)CCC(C)(C)[C@@H]3[C@H](O)[C@H](OC(C)=O)[C@@]2(C)O1", "values": [{"measurement": "Activity", "setting": "[17]", "value": "inactive"}, {"measurement": "Activity", "setting": "[18]", "value": "inactive"}]}, {"smiles": "CCCC(CCC)C(=O)O", "note": "[VALPROIC ACID]", "values": [{"measurement": "Activity", "setting": "[1]", "value": "Non-toxic"}, {"measurement": "Activity", "setting": "[19]", "value": "inactive"}, {"measurement": "Activity", "setting": "[20]", "value": "Active"}, {"measurement": "Activity", "setting": "[13]", "value": "Active"}]}, {"smiles": "O=C(Nc1ncnc2c1ncn2[C@@H]1O[C@@H]2COP(=O)(O)O[C@H]2[C@H]1O)c1ccccc1", "values": [{"measurement": "Activity", "setting": "[15]", "value": "Active"}]}]}
